# RGS4 pot: potentiators or activators of RGS4. HEK293 M3R/inducible RGS4, carbachol calcium flux Fluo4; hits give low values. 310,000 tested, 0.92% active. B-score at 10 µM;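 active = B-score of the integrated calcium signal more than 4 SD below the library mean, with starting fluorescence not abnormally high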;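 also: negative B-score means reduced calcium response which marks RGS4 activation or potentiation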
#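 Detection: kinetic calcium fluorescence imaging with Fluo4-AM dye, 2 µM / Material: HEK293 cells with stable M3R and inducible RGS4 / Schedule: recording 10 s baseline at 1 Hz, 100 s post-agonist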
# MrgX1 allo act: human MrgX1 positive allosteric modulation, primary screen. MrgX1-HEK293, Fluo-4 calcium flux, FDSS; hits give high values. B-score at 10 µM. 310,000 tested, 0.63% active. AID 588675;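 active = plate-corrected calcium response at least 3 library SD above typical, normal starting fluorescence, not activating the receptor alone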;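 also: compound read alongside a low EC10 to EC30 dose of BAM8-22 agonist; peak minus trough fluorescence over baseline measured at the second addition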
# Target sequence (Q96LB2 whole entry, looked up): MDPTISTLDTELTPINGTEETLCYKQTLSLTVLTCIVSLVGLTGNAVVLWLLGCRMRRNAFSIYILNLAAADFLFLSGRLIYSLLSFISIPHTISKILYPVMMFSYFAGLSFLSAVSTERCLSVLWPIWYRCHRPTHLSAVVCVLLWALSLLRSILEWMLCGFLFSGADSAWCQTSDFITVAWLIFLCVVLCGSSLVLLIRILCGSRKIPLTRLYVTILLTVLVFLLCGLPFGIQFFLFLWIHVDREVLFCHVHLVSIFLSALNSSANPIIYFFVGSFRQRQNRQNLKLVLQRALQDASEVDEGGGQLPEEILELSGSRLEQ
# MrgX1 antagonist: blocks BAM8-22 activation of human MrgX1 receptor | 310,000 tested, 1.3% active | B-score at 10 µM | MRGX1-HEK293 calcium flux, Fluo-4, BAM8-22 antagonism; hits give low values | AID 588676 | Q96LB2;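 active = calcium-response B-score plate-corrected more than 3 library SD below zero, starting fluorescence within 5 deviations, no agonist response on first addition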;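 also: peak minus trough fluorescence over baseline after final BAM8-22 challenge near maximal dose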
# MrgX1 ag: activates human MrgX1 receptor signaling | MrgX1-HEK293 cells, Fluo-4 calcium fluorescence, agonist mode; hits give high values | B-score at 10 µM | 310,000 tested, 0.44% active;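 active = calcium response B-score plate-corrected fluorescence ratio at least 3 library SD, with starting fluorescence B-score inside 5 SD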
#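 Test system: HEK293 cells stably expressing human MrgX1 receptor; amount: 15,000 cells per well; doses: compound delivered in addition one of three; times: overnight plating before 1 h dye loading; detection: Fluo-4 NW calcium-flux fluorescence, kinetic read; read-out basis: B-scored fluorescence response ratio; controls: positive and negative controls per plate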
# RGS4 inh: inhibitors of human RGS4; 310,000 tested, 0.45% active; B-score at 10 µM; AID 463165; P49798; HEK293 M3R/RGS4 inducible, Fluo-4 calcium flux; hits give high values; triggered by carbachol at its EC20;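 active = B-score, a plate-corrected calcium signal, over three deviations above library mean, with baseline fluorescence within five deviations of library mean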;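 also: RGS4 expression induced by doxycycline in cells with stable M3 receptor; B-score is computed from the integrated fluorescence ratio over baseline after carbachol; higher B-score means a larger calcium signal and so more RGS4 inhibition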
# Target sequence (P49798 whole entry, looked up): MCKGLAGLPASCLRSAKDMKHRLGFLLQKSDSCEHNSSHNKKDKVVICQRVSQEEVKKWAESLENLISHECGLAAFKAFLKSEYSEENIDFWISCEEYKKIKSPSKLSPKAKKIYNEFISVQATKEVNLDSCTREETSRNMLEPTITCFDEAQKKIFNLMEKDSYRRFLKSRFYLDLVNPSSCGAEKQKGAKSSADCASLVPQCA
# MrgX1 PAM conf: human MrgX1 positive allosteric modulation, re-confirmation | shares compounds with MrgX1 allo act | MrgX1-HEK293, Fluo-4 calcium fluorescence, FDSS | activation (ratio percentage), % at 10 µM | 1,200 tested, 13% active | AID 602413;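 active = ratio at least 3 SD above the weak peptide control, stable starting fluorescence, no direct agonism earlier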;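 also: compound followed by low BAM8-22 agonist challenge near EC20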
# HEK293 Ca flux: counter-screen for MrgX1 antagonists: effect in parental HEK293 cells; shares compounds with MrgX1 antagonist; Fluo-4 calcium fluorescence, FDSS; fluorescence ratio F(max-min)/F0 at 10 µM; 4,000 tested, 2% active; AID 624111;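 active = duplicate-averaged calcium fluorescence ratio at least three times the standard deviation of buffer wells, a nonspecific response in parental cells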
# HEK293 Ca counter: MrgX1 allosteric activator counter-screen hit in parental HEK293 cells; AID 624114; shares compounds with MrgX1 antagonist; fluorescence ratio F(max-min)/F0 at 10 µM; parental HEK293 calcium flux, Fluo-4 fluorescence ratio; hits give high values; 4,000 tested, 0.4% active;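 active = calcium fluorescence ratio, averaged over duplicates, at least 3 SD of the buffer-well ratio, meaning a nonspecific response in receptor-free cells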;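 also: untransfected parental HEK293 lacking MrgX1 used as counterscreen for MrgX1 allosteric activators; fluorescence change taken during the second addition on a kinetic imager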
# HEK293 Ca cntr2: activity in parental HEK293 cells lacking MrgX1 receptor | shares compounds with MrgX1 antagonist | Fluo-4 calcium fluorescence (FDSS); hits give high values | fluorescence ratio F(max-min)/F0 at 10 µM | 4,000 tested, 8.7% active | AID 624115;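 active = calcium fluorescence ratio at least three times the spread of buffer wells, meaning a non-specific response in parental cells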
# A number is an active result; 0 = inactive; - = no result shown. A selection: hits, their analogues and other compounds. The true share with any hit is near 3.5%.
SMILES,RGS4 pot,MrgX1 allo act,MrgX1 antagonist,MrgX1 ag,RGS4 inh,MrgX1 PAM conf,HEK293 Ca flux,HEK293 Ca counter,HEK293 Ca cntr2
COc1ccccc1CNC(=O)CN(c1ccc(C)cc1)S(=O)(=O)c1c(C)nn(C)c1C,0,0,0,0,0,-,-,-,-
Cc1cc(C)cc(C(=O)Nc2cccc(NC(=O)c3ccco3)c2)c1,0,0,0,0,0,-,-,-,-
CCC(=O)N(c1ccc(C(=O)O)cc1)c1nc(-c2ccc(OC)cc2)c(C)s1,0,6.5,0,0,0,0,0,0,0
Cn1cnnc1SCCC(=O)Nc1ccccc1,0,0,0,0,0,-,-,-,-
CS(=O)(=O)c1ccc2nc(NC(=O)C3=NN(c4ccccc4)C(=O)CC3)sc2c1,0,0,0,0,0,-,-,-,-
Cc1nn(S(=O)(=O)c2ccc(F)cc2)c(C)c1S(=O)(=O)N1CCOCC1,0,0,0,0,0,-,-,-,-
COCc1cc(Sc2ccc(Cl)cc2)nc(-c2ccccc2)n1,0,14,0,0,0,0,0,0,0
CNC(=O)CC1C(=O)N(c2ccc(Cl)cc2)C(=S)N1CCc1ccc(OC)c(OC)c1 (stereo not given),0,10.3,0,0,0,0,0,0,0
COc1ccc(CCNC(=O)CCCn2c(SCC(N)=O)nc3cc4c(cc3c2=O)OCO4)cc1OC,0,0,0,0,0,-,-,-,-
Cc1cc(C(F)(F)F)nc(SCCN2CCCCC2)c1C#N,0,0,0,0,0,-,-,-,-
CCN(C(=O)c1c(N)cnn1C)c1ccccc1,0,10.2,0,0,0,0,0,0,0
O=C(Nc1ccc(Cl)c(Cl)c1)c1ccccc1,-,8,0,0,-,0,0,0,0
CS(=O)(=O)N(CC(=O)N1CCN(c2cccc(Cl)c2)CC1)c1cccc(F)c1,0,8.2,0,0,0,0,0,0,0
CCN(CC)S(=O)(=O)c1ccc(C(=O)NCc2n[nH]c(=S)n2-c2ccc(Cl)c(Cl)c2)cc1,0,0,0,0,0,-,-,-,-
CCCn1c(N)c(N(CCOC)C(=O)c2cccc(Cl)c2)c(=O)[nH]c1=O,0,0,0,0,0,-,-,-,-
CCNc1nnc(CCn2nc(C)c(Br)c2C)s1,0,0,0,0,0,-,-,-,-
Cc1nnc(SCC(=O)c2cc(C)n(-c3ccc4c(c3)OCO4)c2C)s1,0,16,0,0,0,0,0,0,0
COc1cccc(-c2nn(-c3ccccc3)cc2CO)c1,0,11.7,0,0,0,0,0,0,0
O=S(=O)(NCc1cn2ccsc2n1)c1cccs1,0,0,0,0,0,-,-,-,-
CCOC(=O)C(Cc1ccc(O)cc1)NC(=O)CNC(=O)C1CCCN1C(=O)OC(C)(C)C (stereo not given),0,0,0,0,0,-,-,-,-
O=C(NCCCNC(=O)c1ccc(-c2cc(Cl)ccc2Cl)o1)c1cnccn1,0,17.7,0,0,0,19.6%,0,0,0
CCOc1ccccc1NC(=O)CCS(=O)(=O)c1cccc2nonc12,-,7.5,0,0,-,0,0,0,0
Cc1cc(/C=C2/SC(=S)N(c3cccc(Cl)c3)C2=O)c(C)n1-c1cccnc1,0,19,0,0,0,0,0,0,0
OCC1(CCOc2ccccc2)CCN(Cc2cn[nH]c2-c2ccc(F)cc2)CC1,0,11,0,0,0,0,0,0,0
OC(CN1CCCCC1)Cn1c2ccc(Cl)cc2c2cc(Cl)ccc21 (stereo not given),0,6.7,0,0,0,0,0,0,0
SMILES,RGS4 pot,MrgX1 allo act,MrgX1 antagonist,MrgX1 ag,RGS4 inh,MrgX1 PAM conf,HEK293 Ca flux,HEK293 Ca counter,HEK293 Ca cntr2
COc1ccccc1N1CCN(C(=O)c2cc3cc(C)ccc3[nH]2)CC1,0,11,0,0,0,0,0,0,0
CCC1(CC)Cc2ccccc2C(N)=C1C#N,0,15,0,0,0,0,0,0,0
COc1ccccc1NC(=O)c1ccccc1NS(=O)(=O)c1cccs1,0,54,0,0,0,29%,0,0,0
O=C(Nc1ccc(Cl)cc1)NC1CCCCC1Cc1ccco1 (stereo not given),0,15,0,0,0,5.5%,0,0,0
O=C(c1ccc2c(c1)OCO2)N1CCN(c2ccc(Cl)cc2)CC1,0,0,0,0,0,-,-,-,-
Cc1cc(C)c2c(=O)n(CC(=O)Nc3ccc(Br)c(C)c3)sc2n1,0,7.1,0,0,0,0,0,0,0
CC(C)(C)NC(=O)c1ccc2nsnc2c1,0,0,0,0,0,-,-,-,-
CCOC(=O)c1ccc(NC(=S)NCCCN2CCCC2=O)cc1,0,8.55,0,0,0,0,0,0,0
O=C(CCc1ccccc1)N1CCN(c2ccc(F)cc2)CC1,0,8.87,0,0,0,0,0,0,0
COc1cc(/C=C2\SC(=S)N(NS(=O)(=O)c3ccccc3)C2=O)cc(OC)c1OC,0,0,0,0,0,-,-,-,-
CCn1cc(S(=O)(=O)Nc2cc(F)ccc2C)cn1,0,0,0,0,0,-,-,-,-
CN(C)C(=O)c1cn(-c2ccccc2)nc1-c1cc2ccccc2o1,0,8,0,0,0,0,0,0,0
CCN(CC)S(=O)(=O)c1ccc2nc(SC)sc2c1,0,13,0,0,0,0,0,0,0
O=C(Nc1cccc(-c2cn3ccccc3n2)c1)c1ccccc1,0,6.8,0,0,0,8.4%,0,0,0
O=C(NCCc1c[nH]c2ccccc12)C(=O)Nc1cc2c3c(c1)CC(=O)N3CCC2,0,0,0,0,0,-,-,-,-
CCOc1ccc(CCNC(=O)c2ccc(=O)[nH]c2)cc1OCC,0,0,0,0,0,-,-,-,-
COc1ccccc1NC(=O)NNC(=O)c1ccc2c(c1)NC(=O)C(C)(C)O2,0,19.9,0,0,0,0,0,0,0
O=C1Nc2ccccc2C1=Nc1cccc([N+](=O)[O-])c1,0,0,0,0,0,-,-,-,-
O=C(COc1ccc2c(c1)OCO2)NC12CC3CC(CC(C3)C1)C2,0,11,0,0,0,0,0,0,0
CC(C)Oc1ccc(C(=O)OCC(=O)N2CCCc3ccccc32)cc1,0,0,0,0,0,-,-,-,-
CC1Cc2ccccc2N1C(=O)c1ccc(N2CCCC2)c([N+](=O)[O-])c1 (stereo not given),0,0,0,0,0,-,-,-,-
N=c1c(S(=O)(=O)c2ccc(Cl)cc2)cc2c(=O)n3ccccc3nc2n1C1CCCCC1,0,0,0,0,0,-,-,-,-
CCOc1ccc(NC(=O)CN(C)C(=O)CC2OC(=O)c3ccccc32)cc1OCC (stereo not given),0,0,0,0,0,-,-,-,-

# Screens as filed in PubChem.
